Active and inactive are the calls of the source. No cut-off for these calls is given here.

Holding throughout (format): functional
The test system of one experiment is A375P. The experiment is described as follows: (§1) Antiproliferative activity against human A375P cells assessed as growth inhibition after 24 hrs by MTT assay. In short, it runs like this:
(§2)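 A375P cells kept in DMEM with 10% FBS and 1% penicillin/streptomycin at 37 °C under 5% CO2. Cells lifted with 0.05% trypsin–0.02% EDTA, seeded at 5 × 10^3 cells/well and left 24 h before dosing. Test compounds given as a 3-fold serial dilution over 12 points. Viability read by MTT reduction, absorbance at 590 nm.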
A general note: Tetrazolium assays rely on reduction of a dye to a coloured formazan, in cell work by metabolically active cells.

In a further experiment the test system is HS27. The experiment is described as follows: Antiproliferative activity against human HS27 cells assessed as growth inhibition after 24 hrs by MTT assay. The conditions noted are these: HS27, 24 h.
Experiment [1] is described as follows: as §1. The method, boiled down: as §2

The GI50 is the concentration giving 50% growth inhibition. Take `COc1ccc(Cn2ncc(NC(=O)c3cc(NC(=O)c4ccc(-c5cc(C(F)(F)F)ccc5Cl)o4)ccc3C)c2N)cc1`: the GI50 entry in the experiment on A375P is “inactive”. Also, the GI50 with HS27 is > 30 µM.
For the compound `COc1ccc(Cn2ncc(NC(=O)c3cc(NC(=O)Nc4cccc(Cl)c4)ccc3C)c2N)cc1`, the results for the 50% growth inhibitory concentration (GI50) (in experiment [1]; with HS27) were 0.21 µM and > 30 µM, respectively.
Taken in the same sequence, the figures for `Cc1ccc(NC(=O)Nc2ccc(Cl)c(C(F)(F)F)c2)cc1C(=O)Nc1cnn(Cc2ccccc2)c1N` were 15.9 µM and > 30 µM.
For `COc1ccc(Cn2ncc(NC(=O)c3cc(NC(=O)Nc4ccc(C(F)(F)F)cc4)ccc3C)c2N)cc1`, the GI50 (in experiment [1]; with HS27) was > 30 µM throughout.
Turning to `COc1ccc(Cn2ncc(NC(=O)c3cc(NC(=O)c4cnn(-c5ccc(Cl)cc5)c4C(F)(F)F)ccc3C)c2N)cc1`, the 50% growth inhibitory concentration (GI50) (in experiment [1]; in the experiment with HS27) was > 30 µM throughout.
Turning to `COc1ccc(Cn2ncc(NC(=O)c3ccc(NC(=O)Nc4cc(N5CCOCC5)cc(C(F)(F)F)c4)cc3C)c2N)cc1`, the figures for the GI50 (in experiment [1]; in the experiment with HS27) were 51.5 µM and > 30 µM, respectively.
As to `COc1ccc(Cn2ncc(NC(=O)c3ccc(NC(=O)c4cc(C)on4)cc3C)c2N)cc1`, the GI50 result with A375P is “inactive”. The GI50 with HS27 was > 30 µM.
In the same order, the values of `COc1ccc(Cn2ncc(NC(=O)c3ccc(NC(=O)c4cnn(-c5ccccc5)c4C(F)(F)F)cc3C)c2N)cc1` are “inactive” and > 30 µM.
Regarding `COc1ccc(Cn2ncc(NC(=O)c3cc(NC(=O)Nc4ccc(Cl)cc4)ccc3C)c2N)cc1`, the values for the GI50 (in experiment [1]; in the experiment with HS27) were 8.73 µM and > 30 µM, respectively.
Taken in the same sequence, the figures for `COc1ccc(Cn2ncc(NC(=O)c3ccc(NC(=O)c4cc5ccccc5o4)cc3C)c2N)cc1` were > 30 µM and > 30 µM.
As to `COc1ccc(Cn2ncc(NC(=O)c3ccc(NC(=O)c4cnccn4)cc3C)c2N)cc1`, the GI50 entry with A375P was “inactive”. In the experiment with HS27, the GI50 was > 30 µM.
In the case of `COc1ccc(Cn2ncc(NC(=O)c3ccc(NC(=O)Nc4cccc(Cl)c4)cc3C)c2N)cc1`, the GI50 is 36.5 µM in experiment [1] and > 30 µM in the experiment with HS27.
Taken in the same sequence, the figures for `COc1ccc(Cn2ncc(NC(=O)c3cc(NC(=O)c4cc(-n5cnc(C)c5)cc(C(F)(F)F)c4)ccc3C)c2N)cc1` were 11.3 µM and > 30 µM.
As for `COc1ccc(Cn2ncc(NC(=O)c3ccc(NC(=O)Nc4ccc(Cl)c(Cl)c4)cc3C)c2N)cc1`, the figures for the GI50 (in experiment [1]; in the experiment on HS27) were 4.12 µM and > 30 µM, respectively.
Take `COc1ccc(Cn2ncc(NC(=O)c3cc(NC(=O)c4cc(-c5ccc(Cl)cc5)on4)ccc3C)c2N)cc1`: the GI50 is 1.39 µM in experiment [1] and > 30 µM with HS27.
With `COc1ccc(Cn2ncc(NC(=O)c3ccc(NC(=O)Nc4cc(-n5cnc(C)c5)cc(C(F)(F)F)c4)cc3C)c2N)cc1`, the results for the GI50 (in experiment [1]; in the experiment with HS27) were 5.71 µM and > 30 µM, respectively.
Taken in the same sequence, the figures for `COc1ccc(Cn2ncc(NC(=O)c3cc(NC(=O)Nc4cc(Cl)c(Cl)cc4Cl)ccc3C)c2N)cc1` were 11.4 µM and > 30 µM.
Taken in the same sequence, the figures for `COc1ccc(Cn2ncc(NC(=O)c3ccc(NC(=O)Nc4cc(C(F)(F)F)ccc4N4CCOCC4)cc3C)c2N)cc1` were > 100 µM and > 30 µM.
On to `CNC(=O)c1cc(Oc2ccc(NC(=O)Nc3ccc(Cl)c(C(F)(F)F)c3)cc2)ccn1` [SORAFENIB], for which the GI50 in experiment [1] worked out at 5.58 µM.
Regarding `COc1ccc(Cn2ncc(NC(=O)c3ccc(NC(=O)Nc4cccc(C(F)(F)F)c4)cc3C)c2N)cc1`, the 50% growth inhibitory concentration (GI50) (in experiment [1]; with HS27) was > 30 µM each time.
As to `COc1ccc(Cn2ncc(NC(=O)c3cc(NC(=O)c4ccc([N+](=O)[O-])c(C(F)(F)F)c4)ccc3C)c2N)cc1`, the results for the GI50 (in experiment [1]; with HS27) were 27.9 µM and > 30 µM, respectively.
Taken in the same sequence, the figures for `COc1ccc(Cn2ncc(NC(=O)c3ccc(NC(=O)c4cc5ccccc5s4)cc3C)c2N)cc1` were > 30 µM and > 30 µM.
Taken in the same sequence, the figures for `COc1ccc(Cn2ncc(NC(=O)c3ccc(NC(=O)c4cc(-c5ccc(Cl)cc5)on4)cc3C)c2N)cc1` were 24.9 µM and > 30 µM.

Values taken from ChEMBL document CHEMBL1681781, “Structure based design and syntheses of amino-1H-pyrazole amide derivatives as selective Raf kinase inhibitors in melanoma cells” (Bioorg Med Chem, 2011).
